{"source": "paper PMC6060173", "about": "(The Lancet. Infectious Diseases, 2018)", "key": {"[1]": {"test_system": "P. falciparum", "test": "MIC/MPC estimate from nadir of parasitaemia in recrudescing patients", "type": "in vivo, Plasmodium falciparum", "conditions": "400 mg"}, "[2]": {"test_system": "Plasmodium falciparum", "test": "Phase 2a single-dose efficacy: PCR-adjusted ACPR, thick blood smear microscopy", "type": "in vivo", "conditions": "P falciparum", "procedure,_shortened": "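P falciparum patients (1000–35 000 asexual parasites per μL) received one oral dose of 400 or 250 mg. Treatment failure was read by thick blood smear microscopy; the first cohort initially used quantitative PCR. PCR adjustment distinguished recrudescence from new infection. ACPR was scored at days 14 and 28. ITT included all dosed patients; per-protocol excluded those who vomited, took other medication, had protocol violations or lacked data.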"}, "[3]": {"biological_target": "PvDHODH enzyme", "conditions": "truncated recombinant enzymes; cited from earlier work"}, "[4]": {"test_system": "P. falciparum Dd2 B2 clone", "conditions": "dhodh Gly181Cys mutation; cited from earlier work"}, "[5]": {"test_system": "P falciparum and P vivax field isolates", "conditions": "ex-vivo; cited from earlier work"}, "[6]": {"test": "Adverse events in malaria patients", "type": "in vivo, human", "procedure,_shortened": "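Patients received one oral dose of the test compound in suspension: 400 or 250 mg for P falciparum, and 400, 600 or 800 mg for P vivax. They were kept in clinic with checks every 4 h over days 0–3. Safety follow-up lasted 35 days. Safety was analysed in all patients who received at least one dose.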"}, "[7]": {"test": "Pharmacokinetics in malaria patients", "type": "in vivo, human", "procedure,_shortened": "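A further sample was taken on day 5 or 7, depending on day-3 parasitaemia. Later samples were taken on days 10–11, 14, 17–18, 21, 24–25, 28 and 35. Parameters were AUC0-t, AUC0-168, AUC0-inf, Cmax, tmax, t1/2, C168h and λinf.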"}, "[8]": {"test_system": "Plasmodium falciparum DHODH", "conditions": "cited from earlier work"}, "[9]": {"test_system": "Plasmodium vivax", "test": "Asexual parasite clearance parameters", "type": "in vivo", "conditions": "P vivax", "procedure,_shortened": "(§1)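 Parasitaemia was counted by microscopy before one oral dose of the test compound and every 4 h over days 0–3. If two consecutive negative readings were not reached, the stay was extended to 7 days with counts every 6 h until clearance. Clearance kinetics, including lag time before parasite decline, followed WWARN statistical procedures. Kaplan-Meier analyses used a modified ITT population.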"}, "[10]": {"test_system": "Plasmodium falciparum", "test": "Asexual parasite clearance parameters", "type": "in vivo", "conditions": "P falciparum", "procedure,_shortened": "as §1"}, "[11]": {"conditions": "cited from earlier work"}, "[12]": {"test": "12-lead and Holter ECG safety analysis in malaria patients", "type": "in vivo, human", "procedure,_shortened": "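Adults with uncomplicated malaria (18–70 years, 45–90 kg) received one oral dose of the test compound in suspension, ideally fasted. QT interval was corrected by Fridericia (QTcF) and compared with baseline. PR and QRS intervals were also recorded during the study.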"}, "[13]": {"test_system": "P falciparum", "conditions": "single dose of 400 mg administered 1 day before parasite challenge; cited from earlier work"}, "[14]": {"test_system": "P falciparum", "conditions": "for a 60 kg patient; cited from earlier work"}, "[15]": {"test_system": "Plasmodium vivax", "test": "Phase 2a single-dose efficacy: crude cure, thick blood smear microscopy", "type": "in vivo", "procedure,_shortened": "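P vivax patients (1000–35 000 asexual parasites per μL) received one oral dose of 400, 600 or 800 mg. Crude cure meant clearance of asexual parasites within 7 days with no later recurrence, read by thick smear microscopy without PCR adjustment. It was scored at day 14, and cure at day 28. Rescue treatment was given if parasites remained at day 7. Analysis used ITT and per-protocol populations.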"}, "[16]": {"test_system": "Plasmodium vivax", "test": "Gametocytaemia by microscopy", "type": "in vivo", "conditions": "cohort 2b, P vivax, 600 mg", "procedure,_shortened": "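Patients with P vivax malaria received one oral dose of the test compound: 400 mg in cohort 1b or 600 mg in cohort 2b. Gametocytaemia was assessed by microscopy throughout the 28-day follow-up. The measure was conversion from microscopy-negative at the start of treatment to gametocyte-positive.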"}, "[17]": {"conditions": "cohort 1a (n=13), P falciparum, 400 mg"}, "[18]": {"conditions": "cohort 1b (n=5), P vivax, 400 mg"}, "[19]": {"conditions": "cohort 2a (n=11), P falciparum, 250 mg"}, "[20]": {"conditions": "cohort 2b (n=9), P vivax, 600 mg"}, "[21]": {"conditions": "cohort 3b (n=7), P vivax, 800 mg"}}, "note": "Like-named read-outs stand apart in the source and are kept apart here."}
{"compound": "Cc1cc(Nc2ccc(S(F)(F)(F)(F)F)cc2)n2nc(C(C)(F)F)nc2n1", "note": "[DSM265]", "values": [{"measurement": "estimated duration of exposure greater than the minimum parasiticidal concentration", "setting": "[1]", "result": "around 10 days"}, {"measurement": "patients achieving ACPR at day 28", "setting": "[2]; 250 mg, ITT", "result": 55, "unit": "%"}, {"measurement": "patients achieving PCR-adjusted ACPR at day 14", "setting": "[2]; 250 mg, ITT", "result": 73, "unit": "%"}, {"measurement": "patients achieving ACPR at day 28", "setting": "[2]; 250 mg, per-protocol", "result": 60, "unit": "%"}, {"measurement": "patients achieving PCR-adjusted ACPR at day 14", "setting": "[2]; 250 mg, per-protocol", "result": 80, "unit": "%"}, {"measurement": "patients achieving PCR-adjusted ACPR at day 14", "setting": "[2]; 400 mg single oral dose, per-protocol", "result": 100, "unit": "%"}, {"measurement": "patients achieving ACPR at day 28", "setting": "[2]; 400 mg, ITT", "result": 69, "unit": "%"}, {"measurement": "patients achieving PCR-adjusted ACPR at day 14", "setting": "[2]; 400 mg, ITT", "result": 85, "unit": "%"}, {"measurement": "patients achieving ACPR at day 28", "setting": "[2]; 400 mg, per-protocol", "result": 89, "unit": "%"}, {"measurement": "IC50 for the PvDHODH enzyme relative to PfDHODH", "setting": "[3]", "result": "two times higher"}, {"measurement": "reduction in potency", "setting": "[4]", "result": 26, "unit": "times"}, {"measurement": "efficacy for P falciparum compared with P vivax", "setting": "[5]", "result": "five-times better"}, {"measurement": "patients with headache", "setting": "[6]; all 45 patients", "result": 40, "unit": "%"}, {"measurement": "patients with pyrexia", "setting": "[6]; all 45 patients", "result": 44, "unit": "%"}, {"measurement": "abnormal haematology laboratory results considered clinically significant", "setting": "[6]; all patients", "result": "No patients"}, {"measurement": "treatment-related serious adverse events or adverse events leading to study discontinuation", "setting": "[6]; all patients", "result": "no patients"}, {"measurement": "Adverse event of special interest", "setting": "[6]; [17]", "result": "2 (15%) number of patients (%)"}, {"measurement": "Any adverse event", "setting": "[6]; [17]", "result": "10 (77%) number of patients (%)"}, {"measurement": "Serious adverse event", "setting": "[6]; [17]", "result": "0 number of patients (%)"}, {"measurement": "Severe adverse event", "setting": "[6]; [17]", "result": "0 number of patients (%)"}, {"measurement": "Treatment-related adverse event", "setting": "[6]; [17]", "result": "3 (23%) number of patients (%)"}, {"measurement": "Adverse event of special interest", "setting": "[6]; [18]", "result": "0 number of patients (%)"}, {"measurement": "Any adverse event", "setting": "[6]; [18]", "result": "4 (80%) number of patients (%)"}, {"measurement": "Serious adverse event", "setting": "[6]; [18]", "result": "0 number of patients (%)"}, {"measurement": "Severe adverse event", "setting": "[6]; [18]", "result": "1 (20%) number of patients (%)"}, {"measurement": "Treatment-related adverse event", "setting": "[6]; [18]", "result": "1 (20%) number of patients (%)"}, {"measurement": "Adverse event of special interest", "setting": "[6]; [19]", "result": "3 (27%) number of patients (%)"}, {"measurement": "Any adverse event", "setting": "[6]; [19]", "result": "7 (64%) number of patients (%)"}, {"measurement": "Serious adverse event", "setting": "[6]; [19]", "result": "1 (9%) number of patients (%)"}, {"measurement": "Severe adverse event", "setting": "[6]; [19]", "result": "2 (18%) number of patients (%)"}, {"measurement": "Treatment-related adverse event", "setting": "[6]; [19]", "result": "2 (18%) number of patients (%)"}, {"measurement": "Adverse event of special interest", "setting": "[6]; [20]", "result": "1 (11%) number of patients (%)"}, {"measurement": "Any adverse event", "setting": "[6]; [20]", "result": "7 (78%) number of patients (%)"}, {"measurement": "Serious adverse event", "setting": "[6]; [20]", "result": "0 number of patients (%)"}, {"measurement": "Severe adverse event", "setting": "[6]; [20]", "result": "0 number of patients (%)"}, {"measurement": "Treatment-related adverse event", "setting": "[6]; [20]", "result": "0 number of patients (%)"}, {"measurement": "Adverse event of special interest", "setting": "[6]; [21]", "result": "0 number of patients (%)"}, {"measurement": "Any adverse event", "setting": "[6]; [21]", "result": "6 (86%) number of patients (%)"}, {"measurement": "Serious adverse event", "setting": "[6]; [21]", "result": "0 number of patients (%)"}, {"measurement": "Severe adverse event", "setting": "[6]; [21]", "result": "0 number of patients (%)"}, {"measurement": "Treatment-related adverse event", "setting": "[6]; [21]", "result": "0 number of patients (%)"}, {"measurement": "tolerability", "setting": "[6]; single oral dose 250-800 mg, all patients", "result": "well tolerated"}, {"measurement": "dose proportionality based on Cmax and AUC0-∞", "setting": "[7]; P falciparum patients, 250 mg or 400 mg", "result": "dose proportional"}, {"measurement": "dose proportionality of exposure", "setting": "[7]; P vivax patients, 400 mg to 800 mg", "result": "slightly subproportional"}, {"measurement": "Tmax", "setting": "[7]; human, plasma, oral, tmax, seen for the other patients", "result": "6 to 8", "unit": "h"}, {"measurement": "in-vitro selectivity for Plasmodium falciparum DHODH over its human ortholog", "setting": "[8]", "result": "very high"}, {"measurement": "Profiles with lag", "setting": "[9]; cohort 1b, 400 mg, 4 profiles analysed", "result": 3}, {"measurement": "Profiles with lag", "setting": "[9]; cohort 2b, 600 mg, 9 profiles analysed", "result": 3}, {"measurement": "Profiles with lag", "setting": "[9]; cohort 3b, 800 mg, 6 profiles analysed", "result": 1}, {"measurement": "Profiles with lag", "setting": "[10]; cohort 1a, 400 mg, 8 profiles analysed", "result": 4}, {"measurement": "Profiles with lag", "setting": "[10]; cohort 2a, 250 mg, 7 profiles analysed", "result": 5}, {"measurement": "duration of effectiveness (pharmacokinetic profile)", "setting": "[11]; after a single oral dose in the range of 200–400 mg", "result": "more than 8 days"}, {"measurement": "tolerability", "setting": "[11]; healthy participants, single doses of ≤1200 mg", "result": "generally well tolerated"}, {"measurement": "values for QTcF recorded", "setting": "[12]; in a few patients", "result": "450 to 500", "unit": "ms"}, {"measurement": "QTcF changes from baseline", "setting": "[12]; more patients with P falciparum than P vivax", "result": "30 to 60", "unit": "ms"}, {"measurement": "protection from infection", "setting": "[13]", "result": "complete protection"}, {"measurement": "predicted efficacious single curative dose", "setting": "[14]", "result": 340, "unit": "mg"}, {"measurement": "patients achieving crude cure at day 14", "setting": "[15]; P vivax, 400 mg, ITT (five patients)", "result": "none"}, {"measurement": "patients achieving crude cure at day 14", "setting": "[15]; P vivax, 400 mg, per-protocol (four patients)", "result": "none"}, {"measurement": "patients achieving crude cure at day 14", "setting": "[15]; P vivax, 600 mg, ITT", "result": 33, "unit": "%"}, {"measurement": "patients achieving crude cure at day 14", "setting": "[15]; P vivax, 600 mg, per-protocol", "result": 50, "unit": "%"}, {"measurement": "patients achieving crude cure at day 14", "setting": "[15]; P vivax, 800 mg, ITT", "result": 14, "unit": "%"}, {"measurement": "patients achieving crude cure at day 14", "setting": "[15]; P vivax, 800 mg, per-protocol", "result": 25, "unit": "%"}, {"measurement": "patients achieving a cure at day 28", "setting": "[15]; P vivax, all doses", "result": "No patients"}, {"measurement": "P vivax clearance", "setting": "[15]; within the first 100 h, doses of 600 mg and 800 mg", "result": "99–100%"}, {"measurement": "patients negative for gametocytaemia at baseline who became positive", "setting": "[16]", "result": 13, "unit": "%"}]}
{"compound": "Cc1cc(Nc2ccc(C(F)(F)F)nc2)n2nc(C(C)(F)F)nc2n1", "note": "[DSM421, reference compound]", "values": [{"measurement": "efficacy for P falciparum compared with P vivax", "setting": "[5]", "result": "equal efficacy"}]}
